Converted amounts (≈) assume the structure as drawn.
Columns and labels:
Type in all cases: functional
Vero [1] = assay: Evaluation in Vero cell cultures for cytotoxicity that is to cause microscopically detectable alteration of normal cell morphology; conditions: Chlorocebus sabaeus
Method in brief: (§1)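 Vero cultures were infected with parainfluenza-3, reovirus-1, Sindbis, Coxsackie B4 or Semliki forest virus. Values are concentrations giving 50% reduction of virus-induced cytopathogenicity, or a microscopically detectable alteration of normal cell morphology for cytotoxicity. Each is the average of two separate experiments.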

[2] = Evaluation for antiviral activity against herpes simplex virus-2(196) in primary rabbit kidney cell cultures(PRK) (Concentration required to reduce virus-induced cytopathogenicity by 50%); conditions: Oryctolagus cuniculus
MDCK = assay: Compound was evaluated in MDCK cell cultures for cytotoxicity that is to cause microscopically detectable alteration of normal cell morphology; conditions: Canis lupus familiaris
Method in brief: (§2)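 Influenza A and B virus replication in MDCK cultures. Antiviral value is the concentration giving 50% reduction of virus-induced cytopathogenicity. Cytotoxicity is the concentration causing a microscopically detectable change in normal cell morphology.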

Vero [3] = assay: Evaluation for antiviral activity against parainfluenza-3 virus in Vero cell cultures (Concentration required to reduce virus-induced cytopathogenicity by 50%); conditions: Chlorocebus sabaeus; method in brief: as §1
L1210 = assay: Inhibitory effect on the proliferation of murine leukemia cells (L1210); conditions: Mus musculus, read-out: ID50 (the source's name)
Method in brief: (§3)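 Proliferation assay in murine leukemia L1210, human T-lymphoblast Molt-4F and human T-lymphocyte MT-4 cells. ID50 is the dose inhibiting tumor cell proliferation by 50%, expressed in μg/mL.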

MOLT-4F = assay: Inhibitory effect on the proliferation of human T-lymphoblast cells (Molt-4F); conditions: read-out: ID50 (the source's name); method in brief: as §3
[4] = Evaluation for antiviral activity against vesicular stomatitis virus in primary rabbit kidney cell cultures(PRK) (Concentration required to reduce virus-induced cytopathogenicity by 50%); conditions: Oryctolagus cuniculus
Vero [5] = assay: Evaluation for antiviral activity against Coxsackie virus B4 in Vero cell cultures (Concentration required to reduce virus-induced cytopathogenicity by 50%); conditions: Chlorocebus sabaeus; method in brief: as §1
Influenza B virus = assay: Concentration required to reduce influenza virus B (singapore) induced cytopathogenicity by 50%; method in brief: as §2
Influenza A virus = assay: Concentration required to reduce influenza virus A (ishikawa) induced cytopathogenicity by 50%; method in brief: as §2
HeLa [6] = assay: Evaluation for antiviral activity against polio virus-1 in HeLa cell cultures (Concentration required to reduce virus-induced cytopathogenicity by 50%); conditions: Homo sapiens
Method in brief: (§4)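 HeLa cultures were infected with respiratory syncytial, vesicular stomatitis, Coxsackie B4 or polio-1 virus. The antiviral end-point is 50% reduction of virus-induced cytopathogenicity. Cytotoxicity is the minimum concentration producing microscopically detectable alteration of normal cell morphology.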

[7] = Evaluation for antiviral activity against herpes simplex virus-1(TK-) (B2006) in primary rabbit kidney cell cultures(PRK) (Concentration required to reduce virus-induced cytopathogenicity by 50%); conditions: Oryctolagus cuniculus
HeLa [8] = assay: Evaluation in HeLa cell cultures for cytotoxicity that is to cause microscopically detectable alteration of normal cell morphology; conditions: Homo sapiens; method in brief: as §4
Vero [9] = assay: Evaluation for antiviral activity against forest virus in Vero cell cultures (Concentration required to reduce virus-induced cytopathogenicity by 50%); conditions: Chlorocebus sabaeus; method in brief: as §1
MT4 = assay: Inhibitory effect on the proliferation of human T-lymphocyte (MT-4); conditions: read-out: ID50 (the source's name); method in brief: as §3
HeLa [10] = assay: Evaluation for antiviral activity against Coxsackie virus B4 in HeLa cell cultures (Concentration required to reduce virus-induced cytopathogenicity by 50%); conditions: Homo sapiens; method in brief: as §4
HeLa [11] = assay: Compound was evaluated for antiviral activity against respiratory syncitial virus (long) in HeLa cell cultures (Concentration required to reduce virus-induced cytopathogenicity by 50%); conditions: Homo sapiens; method in brief: as §4
[12] = Evaluation for antiviral activity against vaccinia virus in primary rabbit kidney cell cultures(PRK) (Concentration required to reduce virus-induced cytopathogenicity by 50%); conditions: Oryctolagus cuniculus
Vero [13] = assay: Evaluation for antiviral activity against Sindbis virus in Vero cell cultures (Concentration required to reduce virus-induced cytopathogenicity by 50%); conditions: Chlorocebus sabaeus; method in brief: as §1
HeLa [14] = assay: Evaluation for antiviral activity against vesicular stomatitis virus in HeLa cell cultures (Concentration required to reduce virus-induced cytopathogenicity by 50%); conditions: Homo sapiens; method in brief: as §4
[15] = Evaluation for antiviral activity against herpes simplex virus-2(Lyons) in primary rabbit kidney cell cultures(PRK) (Concentration required to reduce virus-induced cytopathogenicity by 50%); conditions: Oryctolagus cuniculus
[16] = Evaluation for antiviral activity against herpes simplex virus-2(G) in primary rabbit kidney cell cultures(PRK) (Concentration required to reduce virus-induced cytopathogenicity by 50%); conditions: Oryctolagus cuniculus
[17] = Evaluated for antiviral activity against herpes simplex virus-1(KOS) in primary rabbit kidney cell cultures(PRK) (Concentration required to reduce virus-induced cytopathogenicity by 50%); conditions: Oryctolagus cuniculus
Vero [18] = assay: Evaluation for antiviral activity against reo virus-1 in Vero cell cultures (Concentration required to reduce virus-induced cytopathogenicity by 50%); conditions: Chlorocebus sabaeus; method in brief: as §1
[19] = Evaluation for antiviral activity against herpes simplex virus-1 (McIntyre) in primary rabbit kidney cell cultures(PRK) (Concentration required to reduce virus-induced cytopathogenicity by 50%); conditions: Oryctolagus cuniculus
[20] = Evaluation for antiviral activity against herpes simplex virus-1(F) in primary rabbit kidney cell cultures(PRK) (Concentration required to reduce virus-induced cytopathogenicity by 50%); conditions: Oryctolagus cuniculus
[21] = Evaluation in PRK cell cultures for cytotoxicity that is to cause microscopically detectable alteration of normal cell morphology; conditions: Oryctolagus cuniculus

| Structure (SMILES) | MCC (Vero [1]) [µg/mL] | MIC [2] [µg/mL] | MCC (MDCK) [µg/mL] | MIC (Vero [3]) [µg/mL] | IC50 (L1210) [µg/mL] | IC50 (MOLT-4F) [µg/mL] | MIC [4] [µg/mL] | MIC (Vero [5]) [µg/mL] | MIC (Influenza B virus) [µg/mL] | MIC (Influenza A virus) [µg/mL] | MIC (HeLa [6]) [µg/mL] | MIC [7] [µg/mL] | MCC (HeLa [8]) [µg/mL] | MIC (Vero [9]) [µg/mL] | IC50 (MT4) [µg/mL] | MIC (HeLa [10]) [µg/mL] | MIC (HeLa [11]) [µg/mL] | MIC [12] [µg/mL] | MIC (Vero [13]) [µg/mL] | MIC (HeLa [14]) [µg/mL] | also measured |
| --- | --- | --- | --- | --- | --- | --- | --- | --- | --- | --- | --- | --- | --- | --- | --- | --- | --- | --- | --- | --- | --- |
| N[C@H]1CSCON2CCc3c([nH]c4ccccc34)[C@H]12 | > 10 | 2 (≈ 7.26 µM) | 8 | > 4 | 1.4 (≈ 5.08 µM) | 0.6 (≈ 2.18 µM) | > 4 | > 4 | > 1.6 | > 1.6 | > 1 | > 4 | > 4 | > 4 | 0.77 (≈ 2.8 µM) | > 1 | > 1.6 | > 4 | > 4 | > 1 | MIC [15]: 2 µg/mL (≈ 7.26 µM); MIC [16]: > 4 µg/mL; MIC [17]: > 4 µg/mL; MIC (Vero [18]): > 4 µg/mL; MIC [19]: > 4 µg/mL; MIC [20]: 2 µg/mL (≈ 7.26 µM); MCC [21]: 10 µg/mL |
| N[C@@H]1CSCON2CCc3c([nH]c4ccccc34)[C@H]12 | > 4 | 0.2 (≈ 0.726 µM) | 8 | 0.2 (≈ 0.726 µM) | 0.11 (≈ 0.399 µM) | 0.12 (≈ 0.436 µM) | 0.2 (≈ 0.726 µM) | 0.4 (≈ 1.45 µM) | 0.8 (≈ 2.91 µM) | 0.8 (≈ 2.91 µM) | 0.7 (≈ 2.54 µM) | 0.7 (≈ 2.54 µM) | > 4 | 0.2 (≈ 0.726 µM) | 0.075 (≈ 0.272 µM) | 0.7 (≈ 2.54 µM) | 0.8 (≈ 2.91 µM) | 0.1 (≈ 0.363 µM) | 0.2 (≈ 0.726 µM) | 0.2 (≈ 0.726 µM) | MIC [15]: 0.07 µg/mL (≈ 0.254 µM); MIC [16]: 0.2 µg/mL (≈ 0.726 µM); MIC [17]: 0.7 µg/mL (≈ 2.54 µM); MIC (Vero [18]): 0.4 µg/mL (≈ 1.45 µM); MIC [19]: 0.2 µg/mL (≈ 0.726 µM); MIC [20]: 0.07 µg/mL (≈ 0.254 µM); MCC [21]: > 10 µg/mL |

From ChEMBL document CHEMBL1125540, “Antiviral and antitumor structure-activity relationship studies on tetracyclic eudistomines” (1992)
